# How the values were obtained:
# Assay type in all cases: functional
# [1] = system: NCI-H226; test: Growth inhibition of human NCI-H226 cells after 48 hrs by sulforhodamine B assay; conditions: NCI-H226, 48 h
# Outline: (§1)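 NCI 60-human-tumor-cell-line panel, with compounds tested over a 5-log dose range. Values are taken from dose-response curves as log10 molar concentrations: GI50 is 50% net growth inhibition, TGI is total growth inhibition, and LC50 is 50% net cell death.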
# [2] = system: MDA-MB-231; test: Growth inhibition of human MDA-MB-231 cells after 48 hrs by sulforhodamine B assay; conditions: MDA-MB-231, 48 h; outline: as §1
# [3] = system: 786-0; test: Growth inhibition of human 786-0 cells after 48 hrs by sulforhodamine B assay; conditions: 786-0, 48 h; outline: as §1
# [4] = system: UO-31; test: Growth inhibition of human UO31 cells after 48 hrs by sulforhodamine B assay; conditions: UO-31, 48 h
# Outline: (§2)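 Run in the NCI 60-human-tumour-cell-line panel, tested over a 5-log dose range. Dose–response curves gave three values per cell line, each as a log10 molar concentration: GI50 (50% inhibition of net cell growth), TGI (total inhibition of net growth) and LC50 (50% net cell death). The mean graph midpoint is the arithmetic mean over all lines, with insensitive lines entered at the highest concentration tested.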
# [5] = system: CAKI-1; test: Growth inhibition of human Caki1 cells after 48 hrs by sulforhodamine B assay; conditions: CAKI-1, 48 h; outline: as §1
# [6] = system: NCI-H460; test: Growth inhibition of human NCI-H460 cells after 48 hrs by sulforhodamine B assay; conditions: NCI-H460, 48 h; outline: as §1
# [7] = system: CCRF-CEM; test: Growth inhibition of human CCRF-CEM cells after 48 hrs by sulforhodamine B assay; outline: as §1
# [8] = system: Malme-3M; test: Growth inhibition of human MALME-3M cells after 48 hrs by sulforhodamine B assay; outline: as §1
# [9] = system: M14; test: Growth inhibition of human M14 cells after 48 hrs by sulforhodamine B assay; conditions: M14, 48 h; outline: as §1
# [10] = system: OVCAR-3; test: Growth inhibition of human OVCAR-3 cells after 48 hrs by sulforhodamine B assay; conditions: OVCAR-3, 48 h; outline: as §1
# [11] = system: A498; test: Growth inhibition of human A498 cells after 48 hrs by sulforhodamine B assay; conditions: A498, 48 h; outline: as §1
# [12] = system: HOP-62; test: Growth inhibition of human HOP62 cells after 48 hrs by sulforhodamine B assay; conditions: HOP-62, 48 h; outline: as §1
# [13] = system: UACC-62; test: Growth inhibition of human UACC62 cells after 48 hrs by sulforhodamine B assay; conditions: UACC-62, 48 h; outline: as §2
# [14] = system: BT-549; test: Growth inhibition of human BT549 cells after 48 hrs by sulforhodamine B assay; conditions: BT-549, 48 h; outline: as §1
# [15] = system: KM12; test: Growth inhibition of human KM12 cells after 48 hrs by sulforhodamine B assay; conditions: KM12, 48 h; outline: as §1
# [16] = system: SK-OV-3; test: Growth inhibition of human SKOV3 cells after 48 hrs by sulforhodamine B assay; conditions: SK-OV-3, 48 h; outline: as §1
# [17] = system: HL-60(TB); test: Growth inhibition of human HL-60(TB) cells after 48 hrs by sulforhodamine B assay; conditions: HL-60, 48 h
# Outline: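 Tested only on compounds active in a three-line prescreen, in the NCI 60-human-tumour-cell-line panel over a 5-log dose range. Values come from dose–response curves as log10 molar GI50, the concentration inhibiting 50% net cell growth. Log10 TGI (total growth inhibition) and log10 LC50 (50% net cell death) were derived too. Mean graph midpoints include insensitive lines at the highest concentration tested.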
# [18] = system: NCI-H522; test: Growth inhibition of human NCI-H522 cells after 48 hrs by sulforhodamine B assay; conditions: NCI-H522, 48 h; outline: as §1
# [19] = system: T47D; test: Growth inhibition of human T47D cells after 48 hrs by sulforhodamine B assay; outline: as §2
# [20] = system: HOP-92; test: Growth inhibition of human HOP92 cells after 48 hrs by sulforhodamine B assay; conditions: HOP-92, 48 h; outline: as §1
# [21] = system: OVCAR-4; test: Growth inhibition of human OVCAR4 cells after 48 hrs by sulforhodamine B assay; conditions: OVCAR-4, 48 h; outline: as §1
# [22] = system: HT-29; test: Growth inhibition of human HT-29 cells after 48 hrs by sulforhodamine B assay; conditions: HT-29, 48 h; outline: as §1
# [23] = system: HCT-15; test: Growth inhibition of human HCT15 cells after 48 hrs by sulforhodamine B assay; conditions: HCT-15, 48 h; outline: as §1
# [24] = system: K562; test: Growth inhibition of human K562 cells after 48 hrs by sulforhodamine B assay; conditions: K562, 48 h; outline: as §1
# [25] = system: NCI/ADR-RES; test: Growth inhibition of human NCI/ADR-RES cells after 48 hrs by sulforhodamine B assay; outline: as §1
# [26] = system: EKVX; test: Growth inhibition of human EKVX cells after 48 hrs by sulforhodamine B assay; outline: as §1
# [27] = system: TK-10; test: Growth inhibition of human TK10 cells after 48 hrs by sulforhodamine B assay; conditions: TK-10, 48 h; outline: as §2
# [28] = system: SN12C; test: Growth inhibition of human SN12C cells after 48 hrs by sulforhodamine B assay; outline: as §2
# [29] = read-out: pLC50 (the source's name) (converted)
smiles,measurement,setting,value
COc1ccc(CNc2nc3cc(N)cc(N)c3nc2-c2ccccc2)cc1,GI50,[1],20.4 µM
same,LC50,[1],> 100 µM
same,TGI,[1]; read-out: pTGI (converted),70.8 µM
same,GI50,[2],2.88 µM
same,CC50,[2]; [29],64.6 µM
same,TGI,[2]; read-out: pTGI (converted),13.8 µM
same,GI50,[3],15.1 µM
same,CC50,[3]; [29],> 100 µM
same,TGI,[3]; read-out: pTGI (converted),41.7 µM
same,GI50,[4],11.5 µM
same,CC50,[4]; [29],72.4 µM
same,TGI,[4]; read-out: pTGI (converted),28.8 µM
same,GI50,[5],16.2 µM
same,CC50,[5]; [29],79.4 µM
same,TGI,[5]; read-out: pTGI (converted),36.3 µM
same,GI50,[6],20.4 µM
same,LC50 (50% net cell kill),[6],> 100 µM
same,TGI,[6]; read-out: pTGI (converted),47.9 µM
same,GI50,[7],3.39 µM
same,LC50,[7],> 100 µM
same,TGI,[7]; read-out: pTGI (converted),64.6 µM
same,GI50,[8],10.7 µM
same,CC50,[8]; [29],47.9 µM
same,TGI,[8]; read-out: pTGI (converted),22.4 µM
same,GI50,[9],18.2 µM
same,CC50,[9]; [29],57.5 µM
same,TGI,[9]; read-out: pTGI (converted),32.4 µM
same,GI50,[10],2.24 µM
same,CC50,[10]; [29],38.9 µM
same,TGI,[10]; read-out: pTGI (converted),7.76 µM
same,GI50,[11],> 100 µM
same,CC50,[11]; [29],> 100 µM
same,TGI,[11]; read-out: pTGI (converted),> 100 µM
same,GI50,[12],17.4 µM
same,LC50,[12],69.2 µM
same,TGI,[12]; read-out: pTGI (converted),34.7 µM
same,GI50,[13],14.8 µM
same,CC50,[13]; [29],58.9 µM
same,TGI,[13]; read-out: pTGI (converted),29.5 µM
same,GI50,[14],6.46 µM
same,CC50,[14]; [29],> 100 µM
same,TGI,[14]; read-out: pTGI (converted),30.9 µM
same,GI50,[15],13.2 µM
same,LC50 (50% net cell kill),[15],> 100 µM
same,TGI,[15]; read-out: pTGI (converted),26.3 µM
same,CC50,[16]; [29],> 100 µM
same,TGI,[16]; read-out: pTGI (converted),57.5 µM
same,GI50,[17],13.5 µM
same,LC50,[17],> 100 µM
same,TGI,[17]; read-out: pTGI (converted),51.3 µM
same,GI50,[18],10 µM
same,LC50,[18],47.9 µM
same,TGI,[18]; read-out: pTGI (converted),21.9 µM
same,GI50,[19],2.82 µM
same,CC50,[19]; [29],72.4 µM
same,TGI,[19]; read-out: pTGI (converted),11 µM
same,GI50,[20],12.9 µM
same,LC50 (50% net cell death),[20],> 100 µM
same,TGI,[20]; read-out: pTGI (converted),37.2 µM
same,GI50,[21],8.13 µM
same,CC50,[21]; [29],47.9 µM
same,TGI,[21]; read-out: pTGI (converted),21.4 µM
same,GI50,[22],24.5 µM
same,LC50,[22],> 100 µM
same,TGI,[22]; read-out: pTGI (converted),60.3 µM
same,GI50,[23],15.8 µM
same,LC50,[23],75.9 µM
same,TGI,[23]; read-out: pTGI (converted),34.7 µM
same,GI50,[24],25.1 µM
same,LC50,[24],> 100 µM
same,TGI,[24]; read-out: pTGI (converted),97.7 µM
same,GI50,[25],22.9 µM
same,CC50,[25]; [29],> 100 µM
same,TGI,[25]; read-out: pTGI (converted),83.2 µM
same,GI50,[26],14.8 µM
same,LC50 (50% net cell kill),[26],53.7 µM
same,TGI,[26]; read-out: pTGI (converted),28.2 µM
same,GI50,[27],28.2 µM
same,CC50,[27]; [29],> 100 µM
same,TGI,[27]; read-out: pTGI (converted),57.5 µM
same,GI50,[28],17 µM
same,CC50,[28]; [29],69.2 µM
same,TGI,[28]; read-out: pTGI (converted),34.7 µM

# From ChEMBL document CHEMBL1137710, “Synthesis and in vitro antitumor activity of new quinoxaline derivatives” (2009)
